m-calpain inh: blocks pig calpain II enzyme activity | purified calpain II, fluorogenic peptide substrate, 30 min | inhibition, % at 16 µM | 0.37% of 220,000 active;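 active = inhibition above about 50%, limit read from the data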
Rad51 HR inh: Rad51 (human) homologous recombination inhibition. Q06609. hRad51 DNA strand exchange, fluorescence dequenching. inhibition, % at 10 µM. 0.085% of 200,000 active. AID 1385;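 active = inhibition above 40% at the single screening dose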;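 also: 0% = DMSO control wells and 100% = blanks with heterologous ssDNA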
Target sequence (Q06609 whole entry, looked up): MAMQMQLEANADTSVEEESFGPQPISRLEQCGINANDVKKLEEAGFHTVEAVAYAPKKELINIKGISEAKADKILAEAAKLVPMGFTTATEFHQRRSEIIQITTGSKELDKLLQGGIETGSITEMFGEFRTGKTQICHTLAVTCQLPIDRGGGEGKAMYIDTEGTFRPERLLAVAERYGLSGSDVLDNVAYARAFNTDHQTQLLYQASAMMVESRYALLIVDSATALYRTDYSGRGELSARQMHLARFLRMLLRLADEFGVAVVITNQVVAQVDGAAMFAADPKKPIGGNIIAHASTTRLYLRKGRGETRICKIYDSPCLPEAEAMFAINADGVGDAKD
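Material: Human Rad51 nucleoprotein filaments preassembled on unlabelled ssDNA | Also added: Labelled 47-mer dsDNA for strand exchange | Dosing: Single dose, 10 µM final compound | Schedule: 30-min compound preincubation and 15-min exchange, both room temperature | Technique: Fluorescence dequenching at 485/520 nm | Measure: Percent inhibition relative to plate controls and blanks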
PMI act: activators of human phosphomannose isomerase. purified human PMI, coupled resazurin fluorescence, 20 min; active compounds read high; 1 = vehicle control, 0 substrate-free wells. activation factor at 20 µM. 0.005% of 190,000 active;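 active = activation factor of 2 or more at 20 µM, relative to plate controls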
WT yeast gro inh: growth inhibition of WT yeast, mitochondrial fusion screen; mitochondrial fusion phenotypic screen, WT strain; inhibition, % at 10 µM; 2.1% of 190,000 active; in the data active = inhibition above about 58%; tested in S. cerevisiae
Lmaj promast: Leishmania major promastigote growth inhibition. inhibition, % at 10 µM. AID 1063. Leishmania major promastigotes, resazurin fluorescence viability. 9% of 200,000 active; in the data active = inhibition above about 50%;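 also: promastigotes grown with compound for 44 hours at 28 °C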
PMI act satM6P: increases human PMI activity with near-saturating mannose 6-phosphate; P34949; coupled PMI enzyme assay, resazurin fluorescence, 20 min; active compounds read high; 1 = untreated enzyme, 0 = substrate-free blank; activation factor at 20 µM; 0.34% of 190,000 active; AID 1216;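 active = activation factor of 2 or more at 20 µM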
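Material: human phosphomannose isomerase with PGI, G6PDH, diaphorase coupling enzymes; amount: PMI at 15 ng/mL final; also added: Mannose-6-phosphate 1.0 mM (near-saturating) plus 0.22 mM NADP+; incubation: enzyme reaction with compound 20 min at room temperature; signal: resorufin fluorescence (Ex 544/Em 590 nm) from resazurin via diaphorase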
Numbers without * were called inactive; i = inactive; x = no result given. An excerpt weighted towards active compounds, which were near 9.8% of everything screened.

SMILES	m-calpain inh	Rad51 HR inh	PMI act	WT yeast gro inh	Lmaj promast	PMI act satM6P
c1cc2c3c(cccc3c1)C(N1CCCCCC1)=N2	-220.9	x	0.8	10.3	32.4	0.9
Nc1nc(N)c(Cc2ccc(Cl)cc2Cl)c(N)n1	7.0	15.9	1.1	-6.4	63.7*	1
Cc1ccc(N2C(=O)CC(N3CCN(C4CCc5ccccc5C4)CC3)C2=O)cc1 (stereo not drawn)	6.7	-1.5	1.1	0.9	87.2*	1
COc1ccc(N2CCN(C(=S)NC(=O)c3cccs3)CC2)c([N+](=O)[O-])c1	11.2	3.6	1	60.5*	2.8	1
CCc1n[n+](CC(=O)c2ccccc2)c(N)s1	9.1	2.8	1.2	8.3	5.0	1.1
CCc1cc2cc3c(cc2nc1SCC(=O)Nc1nnc(C)s1)OCCO3	7.0	3.2	0.8	11.3	-3.8	0.9
CCC(=C(c1ccc(OC)cc1)c1ccc(OC)cc1)c1cn(CC(O)CN2CCN(C)CC2)c2ccccc12 (stereo not drawn)	-115.0	x	1	80.3*	100.3*	1.1
CC(=O)C1=C(C)NC(=O)CC1c1ccc(Br)cc1 (stereo not drawn)	14.6	3.3	1	-19.1	-8.1	1
C=CCCCCCCCCc1nc(SCC(=O)O)n[nH]1	-17.7	x	x	x	x	x
Cc1ccc(N/N=C/c2c(C)c(C#N)c(=O)n(C)c2O)cc1C	-4.0	17.7	0.6	26.6	80.1*	0.8
COc1ccc2nc(SCC(=O)Nc3ccc4c(c3)OCCO4)[nH]c2c1	-5.5	x	0.9	-16.0	-0.7	0.9
CC1CCCCC1NC(=O)/C(C#N)=C/c1ccc(F)c(F)c1 (stereo not drawn)	-1.4	0.2	1	19.7	96.4*	1
c1ccc(CNc2nc(-c3cccs3)nc3ccccc23)nc1	16.1	-1.5	0.9	-3.5	78.3*	0.9
Cc1ccc(NC(=O)C(=O)N2CCCC2)cc1Cl	-8.0	8.6	1	-14.2	-8.9	1
CCOc1ccc(OCC)c(NC(=O)Nc2ccc3c(c2)N(C)C(=O)CS3)c1	3.0	-3.9	0.8	49.8	66.9*	0.8
COc1ccc(S(=O)(=O)N2CCOCC2)cc1NC(=O)c1cccc2c(=O)c(C)c(-c3ccccc3)oc12	-93.5	-1.3	0.9	-10.3	41.2	0.9
Cc1ccc(NC(=O)CN(C)C(=O)CSc2nc3ccccc3c(=O)n2Cc2ccco2)cc1	-18.3	12.0	0.9	48.4	86.8*	0.9
COc1ccc(-c2[nH]n(-c3ccc([N+](=O)[O-])cc3)c(=O)c2C=NCc2ccncc2)cc1	-13.8	3.5	1	18.3	98.6*	1.1
c1ccc(-c2ccccc2OCCCN2CCCC2)cc1	8.3	16.3	1.2	5.5	47.7	1.3
Cc1csc(NS(=O)(=O)c2cccc([N+](=O)[O-])c2)n1	25.9	-5.0	0.9	3.0	-0.4	0.9
CC1CCCC(NC(=O)C2CCN(S(=O)(=O)N3CCCCCC3)CC2)C1C (stereo not drawn)	-3.4	x	1.1	1.1	9.9	1
Cc1nnsc1C(=O)NNC(=O)c1cccc2ccccc12	-8.9	7.0	x	x	x	x
COc1ccc(N2CCN(C(=O)CN(C)S(=O)(=O)c3cc(C)ccc3OC)CC2)cc1	15.1	-6.2	0.9	-12.1	-7.0	0.8
OCCNCCCCCOc1ccc(F)cc1	22.8	-29.5	1	9.3	97.1*	1
COC(=O)c1cc([N+](=O)[O-])ccc1N1CCN(Cc2ccccc2)CC1	-7.1	-3.1	1	9.7	43.8	0.9
SMILES	m-calpain inh	Rad51 HR inh	PMI act	WT yeast gro inh	Lmaj promast	PMI act satM6P
CNc1nc(N/N=C/c2cc3c(cc2[N+](=O)[O-])OCO3)nc(Nc2ccccc2)n1	-169.7	-11.6	1.3	13.7	64.8*	1.1
Cn1nnnc1SCC(=O)NC1CCCCC1	56.8*	-1.0	0.9	-9.7	-13.7	0.8
CCCCNc1c(C(=O)OCC)c(C)nc2c1cnn2CC	x	-2.6	x	x	x	x
O=C(Cn1c2[n+](c3ccccc31)CC(O)CS2)c1ccccc1 (stereo not drawn)	1.8	-5.9	0.9	-17.5	-10.3	0.9
Cn1c(N/N=C/c2cc3ccccc3nc2Cl)nc2ccccc21	17.1	-52.8	1.3	69.2*	10.8	1.1
CN(C)CCCNC(=S)NCCNc1nc2cc3c(cc2cc1C#N)OCO3	-411.5	-0.1	1	2.5	-3.3	1
COc1ccc(C(=O)OCc2csc(C)n2)c(O)c1	22.4	7.5	1.1	6.3	-0.5	1
CCOc1ccc(NC(=O)CN(C)CC(=O)Nc2ccc(Br)cc2F)cc1OCC	-25.5	3.6	1	6.9	0.2	1
CCN(CC)P(=O)(Nc1cccc(C(F)(F)F)c1)c1ccc(N(C)C)cc1NC(=O)c1ccco1 (stereo not drawn)	-60.0	1.1	1	8.5	91.4*	0.9
CCCOc1ccc(/C=C2\SC(=S)N(CC3CCCO3)C2=O)cc1 (stereo not drawn)	36.8	2.5	1.1	17.5	66.0*	1.1
C=CCNC(=S)NN=C1CCCCCCC1	12.6	-1.1	0.9	59.6*	7.0	0.9
COc1ccc(NS(=O)(=O)c2ccc(N3CCOCC3)c(NC(=O)c3ccco3)c2)cc1	-10.9	7.3	1	-3.4	28.9	0.9
Cc1cc(N2CCC(C)CC2)nc(-n2nc(C)cc2C)n1	7.9	10.3	0.8	67.4*	97.1*	0.8
Cc1onc(-c2c(F)cccc2Cl)c1C(=O)N1CCN(S(C)(=O)=O)CC1	17.4	2.9	1	-19.0	-7.3	1
CCn1ccnc1CN1CCc2c([nH]c3ccccc23)C1C(C)(C)C (stereo not drawn)	30.0	x	0.8	57.2	52.4*	0.8
C=CCN1C2CCCC1CC(NC(=S)Nc1ccc(Cl)cc1)C2 (stereo not drawn)	-22.0	24.9	1	-1.4	96.1*	1
Cc1ccccc1NC(=O)CCN1CCN(C/C=C/c2ccccc2)CC1	-17.2	1.2	1	22.0	88.3*	1
OCC(O)CN1CCN(c2ccccc2)CC1 (stereo not drawn)	15.5	0.8	1	7.5	-2.6	1
C=CCc1ccc(OCCCCN2CC(C)CC(C)C2)c(OC)c1 (stereo not drawn)	3.0	4.1	0.9	20.2	96.1*	1.1
CCN(CC)c1ccc(/C=C(/C#N)c2nc3ccc(C)cc3[nH]2)c(OC(C)C)c1	-5.9	i	0.9	27.6	99.6*	0.9
O=C(NCCO)/C(=C\c1ccc([N+](=O)[O-])o1)NC(=O)c1ccccc1	-36.0	-88.5	1.1	-10.8	26.6	1
CC(C)CC(=O)NC(c1ccccc1Cl)c1c(O)ccc2ccccc12 (stereo not drawn)	7.8	3.1	0.9	-14.2	100.3*	0.9
COc1ccc2cc3cc(C(=O)NCC4CCCO4)oc3nc2c1 (stereo not drawn)	i	2.9	0.9	15.1	79.3*	0.9

Compound activity from PubChem BioAssay.
